Source: PubChem
An excerpt weighted towards active compounds, which were near 1.9% of everything screened.
CHRM5 PAM – CHRM5 positive allosteric modulation. CHO-K1 hM5, Fluo-8 calcium, ACh EC20 PAM; 0% = ACh EC20, 100% = ACh EC100. activation, % at 3 µM. 0.3% of 360,000 active;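 active = activation above the run cutoff, the mean activation of all test compounds plus 3 SD, cut at about 18% in these data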
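Replicates: One well per compound, no replicates | System: Human M5 receptor in CHO-K1 cells | Benchmarks: Low control EC20 acetylcholine (0%), high control EC100 acetylcholine (100%) | Probe or stimulus: Acetylcholine, EC20 level | Times: Fluo-8 loading 80 min at 37 °C plus 30 min room temperature | Signal: Intracellular calcium via Fluo-8 fluorescence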
CHRM4 agonist – agonists of human muscarinic M4 receptor (CHRM4). CHO-K1 hM4/Gqi5, Fluo-8 calcium fluorescence; vehicle 0%, full acetylcholine response 100%. 0.14% of 360,000 active. P08173. activation, % at 3 µM;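 active = activation above the run mean over all test wells plus 3 SD, cut at about 32% in these data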;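 note: peak over basal fluorescence ratio per well then scaled between controls; 0% = DMSO wells and 100% = acetylcholine at EC100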
Target sequence (P08173 whole entry, looked up): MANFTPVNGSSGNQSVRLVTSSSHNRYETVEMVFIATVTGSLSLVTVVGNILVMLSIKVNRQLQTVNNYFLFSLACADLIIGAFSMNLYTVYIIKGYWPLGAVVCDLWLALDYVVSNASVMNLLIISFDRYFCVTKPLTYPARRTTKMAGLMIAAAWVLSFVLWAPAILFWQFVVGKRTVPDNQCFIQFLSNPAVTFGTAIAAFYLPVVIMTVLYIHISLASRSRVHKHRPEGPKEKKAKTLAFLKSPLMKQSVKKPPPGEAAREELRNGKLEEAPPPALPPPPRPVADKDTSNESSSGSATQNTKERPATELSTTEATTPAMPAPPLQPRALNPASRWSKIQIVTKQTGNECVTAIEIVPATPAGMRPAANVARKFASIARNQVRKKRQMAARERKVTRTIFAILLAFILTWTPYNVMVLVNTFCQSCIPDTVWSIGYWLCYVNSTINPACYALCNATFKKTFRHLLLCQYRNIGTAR
M5 antag – CHRM5 antagonism in calcium assay; P08912; CHO-hM5 cells, Fluo-8 calcium fluorescence, ACh EC80; inhibition, % at 3 µM; 0.59% of 360,000 active;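 active = inhibition above a per-plate cutoff, the mean of that plate's test compounds plus 3 SD, cut at about 27% in these data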;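 note: 0% = acetylcholine EC80 with DMSO and 100% = DMSO without agonist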
M5 ag – CHRM5 agonism in calcium assay; CHO-K1 hM5 cells, Fluo-8 calcium fluorescence; 0% DMSO wells, 100% maximal acetylcholine response; P08912; 0.19% of 360,000 active; AID 624037; activation, % at 3 µM;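 active = activation above the run's mean over test compounds plus 3 SD, cut at about 23% in these data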;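 note: signal is peak over basal fluorescence ratio across the kinetic read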
M4 PAM – positive allosteric modulators of human muscarinic M4 receptor | CHO-K1 hM4/Gqi5, Fluo-8 calcium fluorescence, ACh EC20; 0% = ACh EC20, 100% = maximal ACh | 0.4% of 360,000 active | P08173 | activation, % at 3 µM;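 active = activation above its plate's cutoff, the mean activation of sample wells plus 3 SD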
CHRM4 antagonist – CHRM4 antagonism in calcium assay; CHO-hM4 cells, ACh EC80, Fluo-8 calcium fluorescence; inhibition, % at 3 µM; 0.73% of 360,000 active; AID 624125;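 active = inhibition above its plate's cutoff, the mean inhibition of sample wells plus 3 SD, cut at about 27% in these data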;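 note: 0% = acetylcholine EC80 with DMSO and 100% = DMSO without agonist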
* hit, by the source's call.

SMILES	CHRM5 PAM	CHRM4 agonist	M5 antag	M5 ag	M4 PAM	CHRM4 antagonist
Cc1cc(C)c(C)c(S(=O)(=O)N2CCC(C(=O)N3CC(C)CC(C)C3)CC2)c1C (stereo not given)	-5.5	-0.2	6.5	-3.9	19.8*	-4.8
Cc1cccc(N2C(=O)c3cccc4cccc(c34)C2=O)c1	1.1	1.1	4.8	0.7	2.1	-3.1
CC(C)(C)NC(=O)C1c2ccccc2OCC(=O)N1Cc1ccc2c(c1)OCO2 (stereo not given)	-3.0	-0.4	-1.4	-2.2	4.0	-4.7
Cc1cccc(C)c1NC(=O)C1C(c2ccc3c(c2)OCO3)=Nc2ccccc2N1C(=O)c1cccc2ccccc12 (stereo not given)	0.4	2.6	-10.4	0.1	4.4	-4.9
CC(C)(C)C(=O)Nc1ccc(N2CCCC2)cc1	4.2	1.0	-1.4	-5.0	-22.5	43.6*
Cc1cc(-c2nnc(SCC(=O)Nc3ccc(C)c(C)c3)n2N)n[nH]1	20.5*	0.7	-17.9	-1.8	1.3	8.4
COc1ccc(CNC(=O)Nc2nnc([C@@H]3C[C@H](O)[C@@H](CO)O3)s2)cc1	2.1	-0.1	5.9	-0.3	2.6	4.3
Cc1ccc(C)c(-n2sc3ccc(F)cc3c2=O)c1	-5.0	33.2*	7.6	20.7	-7.2	10.2
Cc1ccccc1-n1c(O)c(/C=N/N2CCCCC2c2cccnc2)c(=O)[nH]c1=O (stereo not given)	29.5*	1.4	2.5	12.4	24.2*	-5.7
CCCCSc1nc2ccc(Nc3nc(N4CCOCC4)nc(N4CCOCC4)n3)cc2s1	-3.4	-0.5	-9.0	2.7	24.3*	15.7
Cc1cc(C)n(-c2cccc(F)n2)n1	19.1*	0.1	-0.5	3.7	1.0	3.5
CN(C)c1cc[n+](CC(=O)Nc2ccc(Oc3ccccc3)cc2)cc1	-13.9	1.4	10.6	-11.8	-22.2	42.9*
CC1=C(C(=O)N2CCCCCC2)CC(CC(=O)NCc2cccc3ccccc23)C(=O)N1CCC1=CCCCC1 (stereo not given)	-6.8	14.5	9.4	5.0	-9.2	2.5
Oc1ccc(-c2[nH]ncc2-c2cnn(-c3ccccc3)c2)c(O)c1	2.7	1.2	11.9	-2.8	1.1	-0.2
CC(=O)Nc1ccc(OCCCN2CCC(C(O)(c3ccccc3)c3ccccc3)CC2)cc1	-23.2	5.5	64.3*	-6.8	-13.9	86.4*
CC1(C)NC(=O)N(CC(=O)OCC(=O)Nc2cccc(F)c2)C1=O	37.4*	0.9	8.7	-4.9	3.4	-0.8
Nc1ccc2nc(CCc3ccccc3)[nH]c2c1	-6.3	6.1	5.3	-1.7	3.5	-6.4
O=S1(=O)CC(N2CCC(Cc3ccccc3)CC2)CN1C1CCCCC1 (stereo not given)	-1.0	6.5	-6.5	5.8	7.5	-23.8
Clc1cccc(Cc2c(-c3ccccc3)nc3c4ccccc4ccn23)c1	-7.2	-0.5	-1.0	-3.7	-8.8	6.5
O=C(NC(c1ccc(-c2ccccc2)cc1)c1cnccn1)C1CCN(Cc2ccc3c(c2)OCO3)CC1 (stereo not given)	-4.3	14.2	5.4	0.0	-11.1	-3.5
COc1ccccc1-c1cn(CC[C@H]2CC[C@@H](NS(=O)(=O)c3ccccc3C)[C@@H](CO)O2)nn1	-1.1	4.4	10.0	0.1	-1.4	6.0
O=c1oc2ccccc2c2c1cnc1ccccc12	-1.3	1.6	-3.4	-0.2	4.5	-12.2
COC(=O)c1sc(NC(C)=O)c(C(=O)OC)c1C	-1.8	3.2	-4.6	-7.9	20.6*	-6.8
CN(C(=O)CN1C(=O)/C(=C/c2ccc(F)cc2)SC1=S)C1CCS(=O)(=O)C1 (stereo not given)	8.8	0.9	5.4	-0.8	7.8	2.6
CC(=O)Nc1ccc(NC(=O)c2cc[n+]([O-])cc2)cc1	-6.2	1.4	29.2*	-3.1	-6.7	3.7
